ED50, IC50 and ID50 data for nine compounds are collected here from ChEMBL document CHEMBL1128415 (J Med Chem, 1995).

One experiment deals with Rattus norvegicus. Description: Effective dose to inhibit AII-induced pressor response in pithed rats, was determined in vivo after intraduodenal administration. To be noted: read-out: ID50 (the source's name).
The target of experiment [1] is T1, Angiotensin II receptor (AT-1) type-1 (Rattus norvegicus, UniProt P29089+P25095).
T1 sequence (P29089 whole entry): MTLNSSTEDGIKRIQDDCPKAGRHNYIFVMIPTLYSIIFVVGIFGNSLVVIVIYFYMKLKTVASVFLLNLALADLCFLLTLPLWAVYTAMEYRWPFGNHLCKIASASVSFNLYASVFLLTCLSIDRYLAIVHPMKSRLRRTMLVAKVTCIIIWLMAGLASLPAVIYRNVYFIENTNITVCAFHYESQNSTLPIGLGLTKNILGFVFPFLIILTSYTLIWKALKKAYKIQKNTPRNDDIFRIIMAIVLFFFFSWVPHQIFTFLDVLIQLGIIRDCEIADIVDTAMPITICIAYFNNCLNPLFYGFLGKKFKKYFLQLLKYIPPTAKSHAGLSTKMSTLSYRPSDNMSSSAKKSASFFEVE
T1 sequence (P25095 whole entry): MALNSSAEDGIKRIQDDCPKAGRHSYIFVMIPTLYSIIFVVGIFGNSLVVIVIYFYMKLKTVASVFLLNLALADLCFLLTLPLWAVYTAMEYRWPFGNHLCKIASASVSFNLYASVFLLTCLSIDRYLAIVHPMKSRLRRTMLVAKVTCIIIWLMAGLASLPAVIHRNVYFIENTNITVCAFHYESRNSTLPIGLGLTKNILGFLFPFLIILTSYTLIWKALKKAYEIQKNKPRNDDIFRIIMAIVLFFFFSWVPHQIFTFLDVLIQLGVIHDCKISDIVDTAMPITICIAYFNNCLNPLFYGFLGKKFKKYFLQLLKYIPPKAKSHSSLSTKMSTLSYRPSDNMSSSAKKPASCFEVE
The experiment can be described thus: Specific binding inhibition of [125I]AII to Angiotensin II receptor, type 1 in rat liver membrane. It is filed as cell membranes.

Experiment [2] concerns the target T2, Angiotensin II receptor (AT-1) type-1 (Rattus norvegicus) (UniProt P29089+P25095). Description: Inhibition of pressor response induced by infusion of angiotensin II in rats, administered perorally. The experiment is classed as functional. The method in brief:
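Sprague-Dawley rats (n = 18-28) dosed by gastric tube in groups; vehicle water or water with 2 equiv NaOH; controls given water. At 50 min rats anaesthetised, pithed, ventilated, with carotid and jugular catheters. At 1 h post-dose AII 0.75 μg/kg iv given.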

The target in experiment [3] is T2, Angiotensin II receptor (AT-1) type-1 (Rattus norvegicus). The experiment can be described thus: Inhibition of pressor response induced by infusion of AII in rats when dose is administered intravenously. It is filed as functional. The method in brief: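 Normotensive Sprague-Dawley pithed rats (n = 4), BP recorded by carotid catheter. AII 0.75 μg/kg injected via jugular vein; three control responses taken. Each later AII challenge followed, by 5 min, an iv injection of antagonist at increasing doses, in water or water with 2 equiv NaOH.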

Some results are limits rather than exact numbers.

As usually defined, the IC50 is the concentration that gives 50% inhibition. On to `CCCCc1nc(SC)c(C(=O)O)n1Cc1ccc(-c2ccccc2S(=O)(=O)NS(=O)(=O)CC)cc1`, for which the ED50 with Rattus norvegicus is above 1 mg/kg. The compound further had an IC50 in experiment [1] of 1.1 nM.
For `CCCCOC(=O)NS(=O)(=O)c1ccccc1-c1ccc(Cn2c(CCCC)nc(SC)c2C(=O)O)cc1`, the ID50 in experiment [2] came to 0.6 mg/kg; in experiment [3], 0.1 mg/kg. Further, in experiment [1], the IC50 worked out at 0.1 nM.
In the same order, the values of `CCCCc1nc(SC)c(C(=O)OCc2ccccc2)n1Cc1ccc(-c2ccccc2S(=O)(=O)NC(=O)NCCC)cc1` are 1.73 mg/kg, 0.2 mg/kg and 0.1 nM.
Taken in the same sequence, the figures for `CCCCc1nc([S+](C)[O-])c(C(=O)O)n1Cc1ccc(-c2ccccc2S(=O)(=O)NC(=O)NCCC)cc1` (stereo unspecified) were above 10 mg/kg, 0.14 mg/kg and 3.1 nM.
For `CCCCc1nc(SC)c(C(=O)O)n1Cc1ccc(-c2ccccc2S(=O)(=O)NC(=O)OCC)cc1`, the figures for the ID50 in experiment [2] and in experiment [3] were 0.38 mg/kg and 0.07 mg/kg, respectively. Also, the IC50 in experiment [1] is on record as 0.9 nM.
Take `CCCCc1nc(SCCCCOC(C)=O)c(C(=O)O)n1Cc1ccc(-c2ccccc2S(=O)(=O)NC(=O)NCCC)cc1`: the ID50 in experiment [2] was above 10 mg/kg; in experiment [3] it was 0.6 mg/kg. For the same compound, the IC50 in experiment [1] is recorded as 0.3 nM.
In the same order, the values of `CCCCc1nc(S(C)(=O)=O)c(C(=O)O)n1Cc1ccc(-c2ccccc2S(=O)(=O)NC(=O)NCCC)cc1` are above 10 mg/kg, 0.06 mg/kg and 3.2 nM.
`C=CCNC(=O)NS(=O)(=O)c1ccccc1-c1ccc(Cn2c(CCCC)nc(SC)c2C(=O)O)cc1`: the ID50 in experiment [2] came out at 0.57 mg/kg; in experiment [3], 0.11 mg/kg. In addition, the IC50 in experiment [1] stood at 1.1 nM.
In the same order, the values of `CCCCc1nc(SC)c(C(=O)NC(C(=O)O)C(C)CC)n1Cc1ccc(-c2ccccc2S(=O)(=O)NC(=O)NCCC)cc1` (stereo unspecified) are 2.11 mg/kg, 0.37 mg/kg and 0.3 nM.
